A selection: hits, their analogues and other compounds. The true share with any hit is near 1.2%.
ARNT TACC3 PPI: disrupts binding between human ARNT and TACC3. Q9Y6A5. AlphaScreen His-ARNT PAS-B/GST-TACC3 binding, luminescence; TACC3 fragment carries E629A point mutation. inhibition, % at 9.99 µM. actives 0.66% (n = 390,000). AID 623870;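 active = mean inhibition of replicates at least 50% and at least half of replicates each reaching 50%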;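 note: 0% = complete ARNT plus TACC3 wells and 100% = ARNT alone without TACC3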
CAL PDZ FP-1: blocks peptide binding to the human CAL PDZ domain; purified CAL PDZ, TMR-peptide fluorescence polarization, 1 h; inhibition, % at 24.9 µM; actives 0.92% (n = 300,000);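 active = mean inhibition of at least 30% with at least half of replicates also reaching 30%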;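 note: 0% = DMSO neutral control and 100% = excess unlabeled competitor peptide PRC23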
CaV13 ICDI inh: Primary screen for inhibitors of IQ motif and Ca2+-dependent inactivation inhibitor domain binding in CACNA1D, Förster resonance energy transfer in living cells, … | HEK cells, CFP/YFP FRET ICDI-IQ, plate reader, 10 min; percent FRET-ratio fall versus neutral wells | AID 743397 | actives 0.098% (n = 340,000) | inhibition, % at 12.3 µM;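 active = mean replicate inhibition of at least 30% and at least 1% of replicates passing that level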;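 note: 0% = median of the neutral control wells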
CAL PDZ FP-2: blocks peptide binding to human CAL PDZ domain | Q9HD26 | actives 0.02% (n = 330,000) | inhibition, % at 20 µM | purified CAL PDZ, TMR-peptide fluorescence polarization, 1 h;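 active = highest replicate inhibition of at least 40%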;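 note: plate controls were DMSO neutral control wells for no effect and unlabeled competitor peptide control wells for full effect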
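Assay system – tagged CAL PDZ protein CerCALP, purified · Timing – 1 h at RT · Compound – single point, 20 µM · Measured by – fluorescence polarization from S- and P-plane intensities, G-factor corrected · Evaluation – inhibition from polarization loss · Probe or stimulus – TMR reporter peptide T*-PRC34 · Buffer or medium – pH 7.4 phosphate-saline buffer, reducing agent, detergent, IgG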
ARNT Alpha ctr: AlphaScreen artifact in ARNT/TACC3 counter-screen. shares compounds with ARNT TACC3 PPI. His-ARNT PASB-GST AlphaScreen artifact counter-screen, luminescence. AC50, µM (titrated, usually from 68 µM), inactives show at the highest dose activity change, negative = signal decrease. actives 50% (n = 1,200). AID 651705;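 active = every separate test run was called active for a drop in luminescence, with AC50 within twice the top valid dose, actives reach about 71 µM in these data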
Starred values were filed as active, the others as inactive; x = not tested or not shown; [ ] = another dose, or the depositor's remark.

SMILES | ARNT TACC3 PPI | CAL PDZ FP-1 | CaV13 ICDI inh | CAL PDZ FP-2 | ARNT Alpha ctr
O=S(=O)(N[C@H]1CC[C@H](CCn2cc(-c3ccccn3)nn2)O[C@@H]1CO)c1cccc(Cl)c1 | 108.5* | x | x | x | 48.6µM*
O=C(CSc1cccc2cccnc12)N1CCCC1 | 87.3* | -2.2 | -2.2 | x | 10.2µM*
CCCC(=O)NC(NC(=S)Nc1ccc(S(N)(=O)=O)cc1)C(Cl)(Cl)Cl (stereo not drawn) | 28.5* | 5.4 | -6.7 | -2.4 | x
O=Nc1ccc(O)c2ncccc12 | 56.7* | 2.9 | -17.6 | -1.1 | 68.8µM*
COc1ccc(S(=O)(=O)N[C@@H]2C=C[C@H](CC(=O)O)O[C@H]2CO)cc1 | -6.9 | x | x | x | x
CO[C@@H]1CN(C)C(=O)c2cc(NC(=O)NC(C)C)ccc2OC[C@H](C)N(C(=O)C2CCC2)C[C@@H]1C | -2.7 | x | x | x | x
Nc1cc2cccnc2cc1Cl | 53.5* | -5.8 | -4.8 | 1.6 | -13.2%
COc1ccccc1CNC(=O)CSc1ccc(-c2ccccn2)nn1 | 72.6* | 0.9 | -3.2 | -1.2 | 59.5µM*
Cc1cccc(Oc2ccc(N)cc2)c1 | 0.2 | -4.5 | -4.1 | 0.7 | x
CCOC(=O)N1CCN(c2cc(NCCC(=O)O)c3c4c(onc24)-c2ccccc2C3=O)CC1 | 57.8* | -14.2 | x | 1.1 | x
Cc1ccccc1-c1ccc(/C=C2/SC(N3CCOCC3)=NC2=O)o1 | 0.5 | x | -6.1 | -1.0 | x
CCOc1ccc2cc(S(=O)(=O)N3CCN(C)CC3)ccc2c1 | x | 1.0 | -5.8 | -2.7 | x
Cc1c(N(C)S(=O)(=O)c2cc(C(=O)N3CCCC3)ccc2Cl)c(=O)n(-c2ccccc2)n1C | 1.1 | -0.8 | -6.1 | -0.1 | x
CC1(C)Cc2c(sc3ncn(N)c(=N)c23)CO1 | 25.1 | -3.1 | x | 0.1 | x
Oc1c(C(c2ccccn2)N2CCCCC2)cc(Cl)c2cccnc12 (stereo not drawn) | 68.9* | 4.9 | -16.4 | -1.5 | 8.13µM*
O=C(N[C@@H]1C=C[C@H](CC(=O)N2CCOCC2)O[C@@H]1CO)c1ccccn1 | -1.0 | x | x | x | x
CCC(=O)Nc1nnc(-c2ccco2)o1 | 7.7 | x | -6.3 | -0.1 | x
Cn1c(SCC(=O)Nc2nccs2)nnc1-c1ccccn1 | 2.6 | -5.5 | -5.2 | 0.8 | x
CCN(CC)c1ccc(C(=C2C=CC(=[N+](CC)CC)C=C2)c2ccc(N(CC)CC)cc2)cc1 | 50.3* | 12.1 | -3.1 | 12.0 | 0.703µM*
O=C(N[C@@H]1CC[C@@H](CCn2cc(-c3ccccn3)nn2)O[C@H]1CO)c1cccnc1 | 70.9* | x | x | x | 36.6µM*
Oc1ccc(Cn2ccnc2)c2cccnc12 | 58.4* | 5.9 | -5.0 | 0.0 | 6.15µM*
O=C(C[C@H]1CC[C@@H]2[C@H](COC[C@@H](O)CN2CC2CCOCC2)O1)N1CCOCC1 | -20.3 | x | x | x | x
O=C(N/N=C/c1cc(Br)c(O)c(Br)c1O)c1cccnc1 | 70.3* | -8.0 | -6.0 | 0.4 | x
O=C(Nc1cccc(Br)c1)c1cc(=O)c2ccccc2o1 | 1.3 | 6.1 | -2.7 | -0.9 | x
COc1ccc(-c2nnc3n2-c2ccccc2SC3)cc1OC | -16.7 | -5.9 | -5.5 | -0.8 | x
SMILES | ARNT TACC3 PPI | CAL PDZ FP-1 | CaV13 ICDI inh | CAL PDZ FP-2 | ARNT Alpha ctr
Cc1ccccc1CNc1nc(-c2ccccn2)nnc1-c1ccccc1 | x | x | x | x | 3.05µM*
O=C(c1cnccn1)N1CC[C@@H]2[C@@H](CO)Nc3ccc(C#Cc4cccnc4)cc3[C@@H]21 | 4.2 | x | x | x | x
O=C(Nc1ccc(F)cc1)Nc1ccc(Cl)cn1 | 1.5 | x | -8.1 | -2.3 | x
O=C(COc1ccccc1)Nc1nnc(-c2ccccc2)o1 | 93.2* | x | -5.2 | -1.7 | x
COCc1ccc(O)c2ncccc12 | 75.2* | -1.2 | x | -0.4 | 16.2µM*
Clc1ccc(OCc2nc(-c3ccccn3)n[nH]2)cc1 | 66.3* | 4.0 | -9.8 | -1.3 | 28.4µM*
Cc1noc(C)c1NC(=O)Nc1ccc2c(c1)C(=O)N([C@@H](C)CO)C[C@@H](C)[C@H](CN(C)C(=O)Nc1ccc3c(c1)OCO3)OCCCC[C@H](C)O2 | 1.2 | x | x | x | x
CNC(=O)C[C@@H]1CC[C@@H]2[C@H](COC[C@@H](O)CN2Cc2ccc(C(F)(F)F)cc2)O1 | 9.7 | x | x | x | x
O=C(N[C@@H]1CC[C@@H](CCn2cc(-c3ccccn3)nn2)O[C@@H]1CO)c1cccnc1 | 80.8* | x | x | x | 44.1µM*
O=C(Nc1nc(-c2ccccn2)cs1)C1COc2ccccc2O1 (stereo not drawn) | 70.9* | x | -4.9 | -2.2 | 28.7µM*

Screening results from PubChem.
